Measured values published in paper PMC2172527 (The Journal of Cell Biology, 2004).
Entries after “also recorded” stand apart in the source; their conditions may differ. Ends that are not written are not given here.

Tests used:
[1] = test system: talin; assay: GST-PIPKIγ tail pull-down, rat brain extract; format: binding; conditions: rat brain protein extracts; Western blot and Coomassie blue, Fig. 1 A, B
Method in brief: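 Bait: human PIPKIγ tail (aa 635–662) expressed as a GST fusion and purified, with GST alone as control. Used for affinity pull-down from lamprey spinal cord or rat brain extracts. Bound proteins were run on protein gels, then Coomassie blue stained or Western blotted with anti-talin antibody TD77.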

[2] = biological target: PIPKIγ (90-kD protein doublet); assay: GST-talin head pull-down, lamprey extract; format: binding; conditions: Western blot with anti-PIPKIγ antibody, Fig. 1 E
Method in brief: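 Bait: human talin 2 head (aa 1–438) expressed as a GST fusion and purified, with GST alone as control. Used for affinity purification from lamprey extract alongside a load lane. Eluates were Western blotted with an in-house anti-PIPKIγ antibody to detect the 90-kD doublet.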

[3] = test system: lamprey reticulospinal synapses; assay: EM of stimulated synapses in microinjected axons; format: cell-based, lamprey (Ichthyomyzon unicuspis); conditions: GST-talin head-injected axons, estimated 0.5–2.5 μM; Fig. 5

Row | affinity purification of PIPKIγ 90-kD doublet (in words) [2] | Molecule | affinity purification of talin (in words) [1] | clathrin-mediated endocytosis at stimulated synapses (in words) [3]
1 | – | GST-PIPKIγ tail: GST fusion protein of human PIPKIγ tail (aa 635–662), the 28-aa COOH-terminal tail ({GST}-ATDIYFPTDERSWVYSPLHYSAQAPPAS) | purification of the upper talin band; also recorded: Talin was the only major band retained | –
2 | specifically affinity purified | GST-talin head: human talin 2 head (aa 1–438) expressed as GST fusion protein (protein, left off: GST, end not stated, kept) MVALSLKICVRHCNVVKTMQFEPSTAVYDACRVIRERVPEAQTGQASDYGLFLSDEDPRKGIWLEAGRTLDYYMLRNGDILEYKKKQRPQKIRMLDGSVKTVMVDDSKTVGELLVTICSRIGITNYEEYSLIQETIEEKKEEGTGTLKKDRTLLRDERKMEKLKAKLHTDDDLNWLDHSRTFREQGVDENETLLLRRKFFYSDQNVDSRDPVQLNLLYVQARDDILNGSHPVSFEKACEFGGFQAQIQFGPHVEHKHKPGFLDLKEFLPKEYIKQRGAEKRIFQEHKNCGEMSEIEAKVKYVKLARSLRTYGVSFFLVKEKMKGKNKLVPRLLGITKDSVMRVDEKTKEVLQEWPLTTVKRWAASPKSFTLDFGEYQESYYSVQTTEGEQISQLIAGYIDIILKKKQSKDRFGLEGDEESTMLEESVSPKKSTILQQQ | – | a perturbation of clathrin-mediated endocytosis at synapses similar to that observed with PIPK pep
